# Source: ChEMBL document CHEMBL2093137, “WHO-TDR NTD Screening”
# Experiments:
# Onchocerca ochengi [1] = experiment: (§1) WHO-TDR: Onchocerciasis; format: functional; parameters: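 at 12.5 µM on microfilariae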
# How it was run: (§2)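 Values are reported as percent inhibition and as IC50. They come from a whole-organism screen of a 10,000-compound diverse Life Chemicals library against microfilariae of Onchocerca ochengi or Onchocerca lienalis. The screen followed previously published standard procedures, with reference drugs as positive controls.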
# Plasmodium falciparum K1 = experiment: WHO-TDR: Malaria; format: functional, organism-based, Homo sapiens; details: Erythrocyte
# How it was run: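 Following previously published standard procedures, with a reference drug serving as positive control, compounds were tested on the Plasmodium falciparum K1 strain inside human red blood cells. The 10,000-compound diverse set came from Life Chemicals after filtering for drug-likeness and reactive groups. Potency against the parasite appears as IC50.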
# Leishmania infantum = experiment: WHO-TDR: Leishmaniasis; format: functional, organism-based, Mus musculus; details: Macrophage
# How it was run: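 Following previously published standard procedures, a whole-organism screen was run on Leishmania infantum MHOM/MA(BE)/67 amastigotes within murine peritoneal macrophages, with a reference drug as positive control. The 10,000 compounds tested formed a diverse Life Chemicals library filtered for drug-likeness and reactive groups. Potency against the parasite is reported as IC50.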
# Schistosoma mansoni = experiment: WHO-TDR: Schistosomiasis; format: functional; parameters: concentration or dose not given beside the values
# How it was run: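 Values are reported as percent inhibition and IC50. They come from a whole-organism screen of a 10,000-compound diverse Life Chemicals library against larval and/or adult worms of Schistosoma mansoni, Puerto Rican strain. The library had been filtered for drug-likeness and reactive groups.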
# [2] = tested on: Trypanosoma brucei brucei; experiment: WHO-TDR: Human African Trypanosomiasis (HAT); format: functional, organism-based; details: Squib-427
# How it was run: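 Bloodstream forms of the Trypanosoma brucei Squib 427 strain were tested in a whole-organism screen with a diverse library from Life Chemicals of 10,000 compounds. Before screening, the library was filtered for drug-likeness and for reactive groups. The assay used previously published standard procedures and included reference drugs as positive controls. Potency against the parasite is expressed as IC50.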
# Onchocerca ochengi [3] = experiment: as §1; format: functional; parameters: concentration or dose not given beside the values; how it was run: as §2; remark: listed apart in the source
# [4] = WHO-TDR: Cytotoxicity; format: toxicity, cell-based; details: human, MRC5 cells
# Trypanosoma cruzi = experiment: WHO-TDR: Chagas disease; format: functional, organism-based, Homo sapiens; details: MRC5
# How it was run: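 Intracellular amastigotes of the Trypanosoma cruzi Tulahuen CL2 beta-galactosidase strain, grown in MRC-5SV2 human lung fibroblast host cells, were tested in a whole-organism screen. The compounds came from a 10,000-member diverse Life Chemicals library that had been filtered for drug-likeness and reactive groups. Previously published standard procedures were followed, with a reference drug as positive control, and potency is reported as IC50.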
Structure (SMILES),% Inhibition (Onchocerca ochengi [1]),IC50 (Plasmodium falciparum K1),IC50 (Leishmania infantum),% Inhibition (Schistosoma mansoni),IC50 [2],% Inhibition (Onchocerca ochengi [3]),IC50 [4],IC50 (Trypanosoma cruzi)
CC1CCN(C(C)CNC(=O)Nc2cccc(Cl)c2)CC1 (stereo not drawn),50%,1.01 µg/mL,4.81 µg/mL,0%,0.301 µg/mL,0%,> 9.29 µg/mL,> 9.29 µg/mL
CCCc1cc(=O)[nH]c(-n2nc(C)cc2NC(=O)COc2ccc(Cl)cc2Cl)n1,75%,5.1 µg/mL,> 13.1 µg/mL,0%,0.47 µg/mL,0%,0.362 µg/mL,0.395 µg/mL
O=C(NCC1CC(=O)N(c2ccc(Cl)cc2)C1)Nc1ccccc1F (stereo not drawn),100%,> 10.9 µg/mL,> 10.9 µg/mL,0%,> 10.9 µg/mL,0%,> 10.9 µg/mL,> 10.9 µg/mL
CCCc1cc(=O)[nH]c(-n2nc(C)cc2NC(=O)c2ccc(Br)o2)n1,50%,0.703 µg/mL,3.94 µg/mL,75%,0.39 µg/mL,0%,0.441 µg/mL,< 0.122 µg/mL
O=C(NCc1cc(-c2ccccc2F)on1)c1ccc(Br)o1,100%,> 11 µg/mL,> 11 µg/mL,0%,> 11 µg/mL,0%,> 11 µg/mL,> 11 µg/mL
CCc1ccc2nc(N(CCN(CC)CC)C(=O)Cc3ccc4c(c3)OCO4)sc2c1,0%,4.52 µg/mL,7.4 µg/mL,0%,0.457 µg/mL,0%,> 14.3 µg/mL,3.61 µg/mL
Cc1ccc2c(c1)NC(=O)c1cc(NC(=O)C3CCCC3)ccc1O2,0%,0.441 µg/mL,> 10.1 µg/mL,0%,> 10.1 µg/mL,0%,> 10.1 µg/mL,> 10.1 µg/mL
CCOc1ccccc1NC(=O)Cn1c(=O)n(Cc2cccs2)c(=O)c2ncccc21,100%,2.95 µg/mL,> 13.1 µg/mL,0%,4.24 µg/mL,0%,> 13.1 µg/mL,> 13.1 µg/mL
C=CCN1C(=O)C(C)(C)COc2ccc(NS(=O)(=O)c3ccc4c(c3)OCCO4)cc21,100%,> 13.3 µg/mL,> 13.3 µg/mL,0%,> 13.3 µg/mL,0%,> 13.3 µg/mL,> 13.3 µg/mL
CC(CNC(=O)Nc1ccc(Oc2ccccc2)cc1)N1CCCCC1 (stereo not drawn),100%,0.754 µg/mL,3.43 µg/mL,0%,0.319 µg/mL,75%,> 10.6 µg/mL,3.98 µg/mL
O=C(NCCn1nc(-c2ccco2)ccc1=O)C1c2ccccc2Oc2ccccc21,0%,> 12.4 µg/mL,1.84 µg/mL,0%,> 12.4 µg/mL,0%,> 12.4 µg/mL,> 12.4 µg/mL
O=C(CC1CCCC1)Nc1nc(CSCc2ccc(F)cc2)cs1,100%,3.04 µg/mL,> 10.9 µg/mL,0%,3.5 µg/mL,0%,> 10.9 µg/mL,2.43 µg/mL
CCc1ccc(S(=O)(=O)Nc2ccc3c(c2)NC(=O)C(C)(C)CO3)s1,100%,> 11.4 µg/mL,3.69 µg/mL,0%,3.08 µg/mL,60%,> 11.4 µg/mL,3.45 µg/mL
CN1CCN(C(CNC(=O)c2ccc(F)c(F)c2)c2ccc3c(c2)CCN3C)CC1 (stereo not drawn),100%,1.47 µg/mL,4.03 µg/mL,0%,> 12.4 µg/mL,0%,3.34 µg/mL,> 12.4 µg/mL
O=C(CS(=O)(=O)c1ccc(F)cc1)Nc1onc2c1CCC2,100%,2.83 µg/mL,> 9.73 µg/mL,0%,3.19 µg/mL,0%,> 9.73 µg/mL,1.71 µg/mL
CN(C1CC1)S(=O)(=O)c1ccc(C(=O)Nc2onc3c2CCCC3)cc1,100%,> 11.3 µg/mL,> 11.3 µg/mL,0%,5.97 µg/mL,0%,> 11.3 µg/mL,3.56 µg/mL
